Test results from ChEMBL document CHEMBL1148105, “Bioactive metabolites from a marine-derived strain of the fungus Emericella variecolor” (2002).
The source made the active and inactive calls. The rule behind the calls is not given here.

Legend:
[1] = Growth inhibition of human RPMI8266 cells; assay type: functional; settings: read-out: pTGI
Method in brief: (§1)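 Run in the NCI 60-cell-line screen under the standard NCI protocol. Cells were tested at concentrations up to 10^-4 M. Potency was expressed as GI50 (M), taken from the NCI mean-graph data.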

[2] = test system: PC-3; test: Growth inhibition of human PC3 cells; assay type: functional; method in brief: as §1
[3] = test system: SW-620; test: Growth inhibition of human SW620 cells; assay type: functional; method in brief: as §1
[4] = test system: SNB-75; test: Growth inhibition of human SNB75 cells; assay type: functional; method in brief: as §1
[5] = test system: HT-29; test: Growth inhibition of human HT-29 cells; assay type: functional
[6] = test system: 786-0; test: Growth inhibition of human 786-0 cells; assay type: functional
Method in brief: (§2)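 Tested in the NCI 60-cell-line screen using the standard NCI protocol, with concentrations up to 10^-4 M. Growth inhibition is reported as GI50 (M), taken from the NCI mean graphs.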

[7] = test system: UO-31; test: Growth inhibition of human UO31 cells; assay type: functional; method in brief: as §1
[8] = Growth inhibition of human Hs 578T cells; assay type: functional; method in brief: as §2
[9] = test system: OVCAR-5; test: Growth inhibition of human OVCAR5 cells; assay type: functional; method in brief: as §2
[10] = test system: HL-60(TB); test: Growth inhibition of human HL-60(TB) cells; assay type: functional
Method in brief: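 Run in the NCI 60-cell line panel using the standard NCI protocol. The value is reported as GI50 in molar units, with 10^-4 M the top concentration examined.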

[11] = test system: CCRF-CEM; test: Growth inhibition of human CCRF-CEM cells; assay type: functional; method in brief: as §2
[12] = test system: Salmonella typhimurium; test: Antimicrobial activity against Salmonella Typhimurium at 100 ug/ml; assay type: functional, organism-based; settings: Salmonella enterica subsp. enterica serovar Typhimurium
[13] = test system: K562; test: Growth inhibition of human K562 cells; assay type: functional; method in brief: as §2
[14] = test system: SK-MEL-5; test: Growth inhibition of human SK-MEL-5 cells; assay type: functional; method in brief: as §1
[15] = test system: A549; test: Growth inhibition of human A549 cells; assay type: functional
[16] = test system: MOLT-4; test: Growth inhibition of human MOLT4 cells; assay type: functional; method in brief: as §2
[17] = test system: U-251; test: Growth inhibition of human U251 cells; assay type: functional; method in brief: as §1
[18] = test system: NCI-H322M; test: Growth inhibition of human NCI-H322M cells; assay type: functional; method in brief: as §2
[19] = test system: NCI-H522; test: Growth inhibition of human NCI-H522 cells; assay type: functional; method in brief: as §2
[20] = test system: BT-549; test: Growth inhibition of human BT549 cells; assay type: functional; method in brief: as §2
[21] = test system: SF-295; test: Growth inhibition of human SF295 cells; assay type: functional; method in brief: as §1
[22] = test system: A498; test: Growth inhibition of human A498 cells; assay type: functional; method in brief: as §2
[23] = test system: NCI-H226; test: Growth inhibition of human NCI-H226 cells; assay type: functional; method in brief: as §2
[24] = test system: NCI-H460; test: Growth inhibition of human NCI-H460 cells; assay type: functional; method in brief: as §2
[25] = test system: MDA-MB-231; test: Growth inhibition of human MDA-MB-231 cells; assay type: functional; method in brief: as §2
[26] = test system: MDA-MB-435; test: Growth inhibition of human MDA-MB-435 cells; assay type: functional; method in brief: as §2
[27] = test system: COLO 205; test: Growth inhibition of human COLO205 cells; assay type: functional; method in brief: as §2
[28] = test system: HCC 2998; test: Growth inhibition of human HCC2998 cells; assay type: functional; method in brief: as §2
[29] = test system: HOP-92; test: Growth inhibition of human HOP92 cells; assay type: functional; method in brief: as §2
[30] = test system: RXF 393; test: Growth inhibition of human RXF393 cells; assay type: functional; method in brief: as §1
[31] = test system: HOP-62; test: Growth inhibition of human HOP62 cells; assay type: functional; method in brief: as §2
[32] = test system: MCF7; test: Growth inhibition of human MCF7 cells; assay type: functional; method in brief: as §2
[33] = read-out: pLC50 (the source's name) (converted)

Structure (SMILES): COc1cccc(/C=C/[C@H]2O[C@@H](C)[C@H](O)[C@@H]2O)c1CO [VARITRIOL]
- TGI [1]: > 100 µM
- GI50 [2]: > 100 µM
- CC50 [2, 33]: > 100 µM
- TGI ([2]; read-out: pTGI): > 100 µM
- GI50 [3]: > 100 µM
- CC50 [3, 33]: > 100 µM
- TGI ([3]; read-out: pTGI): > 100 µM
- GI50 [4]: 245 nM
- CC50 [4, 33]: > 100 µM
- TGI ([4]; read-out: pTGI (converted)): 1020 nM
- GI50 [5]: > 100 µM
- CC50 [5, 33]: > 100 µM
- TGI ([5]; read-out: pTGI): > 100 µM
- GI50 [6]: > 100 µM
- CC50 [6, 33]: > 100 µM
- TGI ([6]; read-out: pTGI): > 100 µM
- GI50 [7]: > 100 µM
- CC50 [7, 33]: > 100 µM
- TGI ([7]; read-out: pTGI): > 100 µM
- GI50 [8]: > 100 µM
- CC50 [8, 33]: > 100 µM
- TGI ([8]; read-out: pTGI): > 100 µM
- GI50 [9]: 67.6 µM
- CC50 [9, 33]: > 100 µM
- TGI ([9]; read-out: pTGI): > 100 µM
- GI50 [10]: 25.1 µM
- CC50 [10, 33]: > 100 µM
- TGI ([10]; read-out: pTGI): > 100 µM
- GI50 [11]: 25.7 µM
- CC50 [11, 33]: > 100 µM
- TGI ([11]; read-out: pTGI (converted)): 70.8 µM
- Activity [12]: inactive
- GI50 [13]: > 100 µM
- CC50 [13, 33]: > 100 µM
- TGI ([13]; read-out: pTGI): > 100 µM
- GI50 [14]: > 100 µM
- CC50 [14, 33]: > 100 µM
- TGI ([14]; read-out: pTGI): > 100 µM
- GI50 [15]: > 100 µM
- CC50 [15, 33]: > 100 µM
- TGI ([15]; read-out: pTGI): > 100 µM
- GI50 [16]: > 100 µM
- CC50 [16, 33]: > 100 µM
- TGI ([16]; read-out: pTGI): > 100 µM
- GI50 [17]: > 100 µM
- CC50 [17, 33]: > 100 µM
- TGI ([17]; read-out: pTGI): > 100 µM
- GI50 [18]: > 100 µM
- CC50 [18, 33]: > 100 µM
- TGI ([18]; read-out: pTGI): > 100 µM
- GI50 [19]: > 100 µM
- CC50 [19, 33]: > 100 µM
- TGI ([19]; read-out: pTGI): > 100 µM
- GI50 [20]: > 100 µM
- CC50 [20, 33]: > 100 µM
- TGI ([20]; read-out: pTGI): > 100 µM
- GI50 [21]: > 100 µM
- CC50 [21, 33]: > 100 µM
- TGI ([21]; read-out: pTGI): > 100 µM
- GI50 [22]: > 100 µM
- CC50 [22, 33]: > 100 µM
- TGI ([22]; read-out: pTGI): > 100 µM
- GI50 [23]: > 100 µM
- CC50 [23, 33]: > 100 µM
- TGI ([23]; read-out: pTGI): > 100 µM
- GI50 [24]: > 100 µM
- CC50 [24, 33]: > 100 µM
- TGI ([24]; read-out: pTGI): > 100 µM
- GI50 [25]: > 100 µM
- CC50 [25, 33]: > 100 µM
- TGI ([25]; read-out: pTGI): > 100 µM
- GI50 [26]: > 100 µM
- CC50 [26, 33]: > 100 µM
- TGI ([26]; read-out: pTGI): > 100 µM
- GI50 [27]: 95.5 µM
- CC50 [27, 33]: > 100 µM
- TGI ([27]; read-out: pTGI): > 100 µM
- GI50 [28]: > 100 µM
- CC50 [28, 33]: > 100 µM
- TGI ([28]; read-out: pTGI): > 100 µM
- GI50 [29]: > 100 µM
- CC50 [29, 33]: > 100 µM
- TGI ([29]; read-out: pTGI): > 100 µM
- GI50 [30]: 162 nM
- CC50 [30, 33]: > 100 µM
- TGI ([30]; read-out: pTGI (converted)): 933 nM
- GI50 [31]: > 100 µM
- CC50 [31, 33]: > 100 µM
- TGI ([31]; read-out: pTGI): > 100 µM
- GI50 [32]: > 100 µM
- CC50 [32, 33]: > 100 µM
- TGI ([32]; read-out: pTGI): > 100 µM
